Only some compounds are listed: those with a hit (about 4.3% of all), similar ones and a draw of the others.
HTR2A ag = mouse Htr2a agonists via beta-arrestin recruitment, primary screen, cell-based, luminescence; 5-hydroxytryptamine receptor 2A (Mus musculus), P35363; CHO-K1 mHTR2A beta-arrestin complementation; percent of 30 µM serotonin response; activation, % at 7.6 µM; actives 0.66% (n = 360,000); AID 624169, 2012;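 active = activation above a run cutoff, the mean activation of all tested compounds plus 3 SD, cut at about 14% in these data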
Target sequence (P35363 whole entry, looked up): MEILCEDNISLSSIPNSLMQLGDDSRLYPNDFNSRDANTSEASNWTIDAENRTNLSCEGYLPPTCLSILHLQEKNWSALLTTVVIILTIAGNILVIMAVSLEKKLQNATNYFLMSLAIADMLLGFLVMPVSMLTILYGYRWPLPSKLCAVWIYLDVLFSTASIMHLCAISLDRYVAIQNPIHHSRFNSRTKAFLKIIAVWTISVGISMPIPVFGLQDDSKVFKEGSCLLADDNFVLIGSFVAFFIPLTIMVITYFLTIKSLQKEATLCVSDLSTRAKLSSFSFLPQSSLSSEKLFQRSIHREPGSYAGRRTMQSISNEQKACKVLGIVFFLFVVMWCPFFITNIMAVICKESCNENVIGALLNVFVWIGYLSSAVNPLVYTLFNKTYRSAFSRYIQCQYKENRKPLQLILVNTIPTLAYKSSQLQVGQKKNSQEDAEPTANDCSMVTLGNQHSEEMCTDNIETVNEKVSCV
TAAR1 agonist = human TAAR1 agonists, primary screen, Fluo-8 calcium fluorescence, CHO RD-HGA16 cells; Trace amine-associated receptor 1 (Homo sapiens), Q96RJ0; vehicle wells 0%, saturating PEA agonist 100%; activation, % at 3 µM; actives 0.99% (n = 360,000);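 active = activation above the mean activation of all test compounds in the run plus 3 SD, cut at about 38% in these data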
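System: CHO-derived RD-HGA16 cells with stable Gα16 and human TAAR1 / Times: 17-24 h plating, Fluo-8 75 min 37 °C, 30 min RT / Technique: calcium-sensitive Fluo-8 signal, excitation 470-495, emission 515-575 nm / Measure: % activation relative to PEA EC100 response / Benchmarks: DMSO and PEA EC100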
B2AR ag = beta2AR agonists driving receptor internalization, primary screen, cell-based, FAP fluorogen, flow cytometry | Beta-2 adrenergic receptor (Homo sapiens), P07550 | Am2.2-beta2AR cells | response, % (test concentration not listed) | actives 0.43% (n = 340,000) | AID 504454, 2011;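 active = response above a set limit, near 3 SD of response in nonfluorescent compounds, cut at about 42% in these data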
TAAR1 antag = human TAAR1 antagonists, primary screen, Fluo-8 calcium fluorescence, CHO RD-HGA16 cells | antagonist | inhibition, % at 3 µM | actives 1.5% (n = 360,000) | Trace amine-associated receptor 1 (Homo sapiens), Q96RJ0;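 active = inhibition above a per-plate cutoff, the mean inhibition of test compounds on that plate plus 3 SD, cut at about 49% in these data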
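System: RD-HGA16 CHO cells with stable hTAAR1 and Gα16 | Probe or stimulus: EC80 β-phenethylamine stimulus | Dosing: 3 µM, single point | Times: Dye loading 75 min at 37 °C, then 30 min room temperature | Measured by: Fluo-8 calcium-sensitive fluorescence | Read-out basis: % inhibition of agonist calcium response | Replicates: n of 1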
MC4R antagonist = MC4R antagonists of cAMP signaling, primary screen, cell-based, TR-FRET, antagonist arm of biased-ligand search. MC4R-expressing cells, MTII-stimulated cAMP, LANCE TR-FRET. inhibition, % at 6.5 µM. actives 0.48% (n = 360,000). AID 540295, 2011;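 active = inhibition above its plate's cutoff, the mean of tested wells on that plate plus 3 SD, cut at about 29% in these data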
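Assay system: U2OS cells stably expressing human melanocortin 4 receptor (MC4R) / Dosing: 6.5 µM / Timing: compound 30 min, challenge 1 h, detection 1 h / Measured by: Eu-cAMP/anti-cAMP TR-FRET, emission 671 nm / Replicates: singlicate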
MC4R barr agon = MC4R agonists recruiting beta-arrestin, primary screen, cell-based, luminescence, agonist arm of biased-ligand search; actives 0.98% (n = 360,000); activation, % at 8.9 µM; U2OS MC4R beta-arrestin complementation; percent of melanotan II response, DMSO zero; Melanocortin receptor 4 (Homo sapiens), P32245;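 active = activation above a per-plate cutoff, the mean activation of sample wells on that plate plus 3 SD, cut at about 8% in these data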
OPRM1 ag = OPRM1 agonists via beta-arrestin recruitment, confirmation, counter-screen for mouse HTR2A agonist project, cell-based, luminescence, single concentration; shares compounds with HTR2A ag; U2OS OPRM1 beta-arrestin PathHunter; DMSO 0%, DAMGO 9.3 µM 100%; activation, % at 9.3 µM; actives 5.3% (n = 2,300); AID 624380, 2012;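 active = mean activation above the mean of DMSO-only wells plus 3 SD, cut at about 0.5% in these data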
m5-HT2A ag conf = mouse HTR2A agonists, beta-arrestin recruitment, confirmation, cell-based, luminescence, CHO-K1 PathHunter, triplicate | actives 19% (n = 2,300) | DMSO 0%, 30 µM serotonin 100% | activation, % at 7.6 µM | AID 624381, 2012 | shares compounds with HTR2A ag;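 active = mean activation across triplicates above the hit threshold derived in the original primary screen, cut at about 15% in these data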
Large screens that a line does not name were inactive (follow-up assays come after a bar, where shown); ! = not confirmed by another sample.

Cc1ccnc(NS(=O)(=O)c2ccc(N=Cc3c(O)n(C)c(=O)n(C)c3=O)cc2)n1	none
COc1cc(OC)c2c(c1)O[C@@H](c1ccc(OC)c(OC)c1)[C@H](O)C2	none
Clc1cccc(N2CCNCC2)n1	HTR2A ag 39 | OPRM1 ag inactive | m5-HT2A ag conf 24
c1ccc(CNCCc2ccc3c(c2)OCO3)nc1	none
O=c1cccc2n1CC1CC2CN(C(c2cccc(F)c2)c2sc3ncnn3c2O)C1 (stereo unspecified)	HTR2A ag 16 | OPRM1 ag inactive | m5-HT2A ag conf inactive
CC(C)(O)/C=C/C(=O)C(C)(O)C1C(O)CC2(C)C3CC=C4C(C=C(O)C(=O)C4(C)C)C3(C)C(=O)CC12C (stereo unspecified)	HTR2A ag 30, B2AR ag 42 | OPRM1 ag inactive | m5-HT2A ag conf inactive
CC12CC3CC(C)(C1)CC(N)(C3)C2	HTR2A ag 18! | OPRM1 ag inactive | m5-HT2A ag conf inactive
NP(=O)(Oc1ccccc1)Oc1ccccc1	none
CN(Cc1cccc(-c2ccncc2)c1)C(=O)Oc1ccccc1Cc1ccccc1	none (no result: TAAR1 agonist, B2AR ag, TAAR1 antag, MC4R antagonist, MC4R barr agon)
CC(N)Cc1c[nH]c2ccc(O)cc12 (stereo unspecified)	HTR2A ag 49 | OPRM1 ag inactive | m5-HT2A ag conf 32
CCCCCn1c(=O)c(C(=O)Nc2ccccc2C)c(O)c2ccccc21	none
CS(=O)(=O)c1ccc(C2=C(CNC(=O)c3ccncc3)[C@H]3CC[C@@H](C2)N3CCOc2ccccc2)cc1	none (no result: B2AR ag)
CCCCn1c(O)c(C(=O)/C=C/c2ccc3c(c2)OCO3)c(=O)[nH]c1=O	HTR2A ag 27 | OPRM1 ag inactive | m5-HT2A ag conf inactive
O=C(NC12CC3CC(CC(C3)C1)C2)OC1CN2CCC1CC2 (stereo unspecified)	none
O=C(COC(=O)c1cc(Br)cc(Br)c1O)NC12CC3CC(CC(C3)C1)C2	none (no result: B2AR ag)
CC(=O)OC1CC[C@@]2(C)C(=CC(=O)C3C4CCC(OC(C)=O)[C@@]4(C)CCC32)C1 (stereo partly specified)	none
O=C1C=CC(=O)C=C1	HTR2A ag 35 | OPRM1 ag 0.9 | m5-HT2A ag conf inactive
COC(=O)C1=C(c2ccc(F)cc2OCc2ccccc2)C[C@@H]2CC[C@H]1N2C(=O)NCc1ccc(F)cc1	none
C=CCN=C(SCC(=O)c1ccc(Cl)cc1)c1c(O)n(C)c(=O)n(C)c1=O	none
CCCCn1c(=O)c(C(=O)NCc2ccco2)c(O)c2ccccc21	none
CCC(c1nnnn1-c1ccc2c(c1)OCCO2)N1CCC2(CC1)C(=O)NCN2c1ccccc1 (stereo unspecified)	none (no result: B2AR ag, MC4R antagonist, MC4R barr agon)
Cn1c(O)c(C(=O)c2ccccc2)c(=O)n(C)c1=O	HTR2A ag 18 | OPRM1 ag inactive | m5-HT2A ag conf inactive
N#CC12CNCC1CN=N2 (stereo unspecified)	HTR2A ag 22 | OPRM1 ag inactive | m5-HT2A ag conf inactive
CC(Cc1ccccc1)[n+]1cc(/N=C(\[O-])N(C)C)on1 (stereo unspecified)	none
Cc1ccc(NC2=NCCCS2)c(C)c1C	HTR2A ag 19 | OPRM1 ag inactive | m5-HT2A ag conf 15
O=C1NCCCCC1(Cl)Cl	HTR2A ag 17 | OPRM1 ag inactive | m5-HT2A ag conf inactive
Cc1cccn2c(=O)c3c(nc12)N1CCc2ccccc2C1C1(C3)C(=O)NC(=O)N(C)C1=O (stereo unspecified)	none
O=P(Nc1ccccc1)(Nc1ccccc1)Oc1ccccc1	none
CC1CCC2C(C)C(=O)OC3OC4(C)CCC1C32OO4 (stereo unspecified)	none
Cc1ccc(-c2cc(-c3ccc(C)cc3)[n+](-c3ccc(C(=O)O)cc3)c(-c3ccc(C)cc3)c2)cc1	none
COc1ccc(CCNCc2cccn2C)cc1OC	HTR2A ag 25 | OPRM1 ag inactive | m5-HT2A ag conf inactive
CC1=NN=C(c2ccc(N)cc2)c2cc3c(cc2C1)OCO3	HTR2A ag 31 | OPRM1 ag inactive | m5-HT2A ag conf 40
N#CC1c2ccccc2C=CN1C(=O)c1ccc(N(CCCl)CCCl)cc1 (stereo unspecified)	HTR2A ag 24 (no result: B2AR ag) | OPRM1 ag inactive | m5-HT2A ag conf inactive
COC1CC2C=C(C)C=CC=CC(=O)NC(c3ccccc3)CC=CCCC(O)CC(=O)C2=C1O (stereo unspecified)	HTR2A ag 21, TAAR1 antag 84 (no result: B2AR ag, MC4R antagonist, MC4R barr agon) | OPRM1 ag 6.0 | m5-HT2A ag conf 19
COc1ccc(-n2nnnc2C(c2cc3ccccc3o2)N2CCC(n3c(=O)[nH]c4ccccc43)CC2)cc1 (stereo unspecified)	HTR2A ag 16, TAAR1 antag 51 (no result: B2AR ag, MC4R antagonist, MC4R barr agon) | m5-HT2A ag conf inactive
COC(=O)C1=C(c2cccc(OC)c2OC)C[C@@H]2CC[C@H]1N2C(=O)N1CCOCC1	none
CN1CCCC1CCOC(C)(c1ccccc1)c1ccc(Cl)cc1 (stereo unspecified)	none
C[C@]12CC[C@H](OS(=O)(=O)O)CC1=CC[C@@H]1[C@@H]2CC[C@]2(C)C(=O)CC[C@@H]12	HTR2A ag 15! | OPRM1 ag inactive | m5-HT2A ag conf inactive

Screens: PubChem, several laboratories
